Results from ChEMBL document CHEMBL1782034, “Design, synthesis and biological evaluation of novel substituted benzoylguanidine derivatives as potent Na+/H+ exchanger inhibitors” (Bioorg Med Chem Lett, 2009).
Activity calls are given as the source filed them.

What was measured:
Rattus norvegicus [1] = test: Cardioprotective activity against ischemia-reperfusion injury in Sprague-Dawley rat assessed as increase in SOD activity in serum at 1 mg/kg, iv; format: functional, organism-based; set-up: dose 1 mg/kg
Method in brief: (§1)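 Rats undergo 45 min coronary artery occlusion followed by 90 min reperfusion. Compound is given iv 5 min before reperfusion at 1, 0.5 or 0.25 mg/kg. Prepared serum is assayed for CK, LDH and SOD activities and MDA content as injury indicators, versus sham and model groups.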

Rattus norvegicus [2] = species: Rattus norvegicus; test: Cardioprotective activity against Langendorff perfused Sprague-Dawley rat heart assessed as increase in relaxing coronary artery at 10 uM; format: functional, organism-based
Method in brief: (§2)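 Isolated hearts are equilibrated 20 min, perfused at a low rate (0.5 ml/min) for 30 min with compound in the perfusate, then reperfused 30 min. Coronary flow at the start and at the end of reperfusion is expressed as a ratio to the end-of-equilibration value. n = 10.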

Rattus norvegicus [3] = test: Cardioprotective activity against ischemia-reperfusion injury in Sprague-Dawley rat assessed as decrease in creatine kinase release at 1 mg/kg, iv; format: functional, organism-based; set-up: dose 1 mg/kg; method in brief: as §1
Rattus norvegicus [4] = test: Cardioprotective activity against ischemia-reperfusion injury in Sprague-Dawley rat assessed as decrease in LDH release at 1 mg/kg, iv; format: functional, organism-based; set-up: dose 1 mg/kg; method in brief: as §1
Rattus norvegicus [5] = test: Cardioprotective activity against ischemia-reperfusion injury in Sprague-Dawley rat assessed as decrease in myocardial infarct size at 1 mg/kg, iv; format: functional, organism-based; set-up: dose 1 mg/kg; conditions: Myocardium
Method in brief: (§3)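 In vivo rat model: coronary artery ligated 45 min, then the ligature is loosened for 90 min of reperfusion. Compound is given as an iv bolus 5 min before reperfusion at 1, 0.5 or 0.25 mg/kg. Infarct size is expressed as a percentage of left ventricle area (IS/LV%). n = 8; compared against sham and model groups.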

Rattus norvegicus [6] = species: Rattus norvegicus; test: Cardioprotective activity against Langendorff perfused Sprague-Dawley rat heart assessed as increase in myocardial energy metabolism at 10 uM; format: functional, organism-based
Method in brief: (§4)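 Isolated rat hearts: 20 min equilibration, then 30 min low-rate perfusion (0.5 ml/min), then 30 min reperfusion. Drug is added to the perfusate during the low-rate period only. After reperfusion, the heart tissue homogenate is assayed for Na+-K+ ATPase activity, lactate (LD) content and ATP content. n = 10; compared against sham and model groups.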

Rattus norvegicus [7] = test: Cardioprotective activity against ischemia-reperfusion injury in Sprague-Dawley rat assessed as decrease in malondialdehyde at 1 mg/kg, iv; format: functional, organism-based; set-up: dose 1 mg/kg; method in brief: as §1
Rattus norvegicus [8] = species: Rattus norvegicus; test: Cardioprotective activity against Langendorff perfused Sprague-Dawley rat heart assessed as increase in […]-K+ ATPase activity in homogenates at 2 to 50 uM; format: functional; method in brief: as §4
Rattus norvegicus [9] = test: Cardioprotective activity against ischemia-reperfusion injury in iv dosed Sprague-Dawley rat assessed as decrease in LDH release; format: functional, organism-based; method in brief: as §1
Rattus norvegicus [10] = species: Rattus norvegicus; test: Cardioprotective activity against Langendorff perfused Sprague-Dawley rat heart assessed as decrease in lactic acid content in homogenates at 2 to 50 uM; format: functional; method in brief: as §4
Rattus norvegicus [11] = test: Cardioprotective activity against ischemia-reperfusion injury in iv dosed Sprague-Dawley rat assessed as increase in SOD activity in serum; format: functional, organism-based; method in brief: as §1
Rattus norvegicus [12] = test: Cardioprotective activity against ischemia-reperfusion injury in iv dosed Sprague-Dawley rat assessed as decrease in malondialdehyde; format: functional, organism-based; method in brief: as §1
Rattus norvegicus [13] = test: Cardioprotective activity against ischemia-reperfusion injury in iv dosed Sprague-Dawley rat assessed as decrease in creatine kinase release; format: functional, organism-based; method in brief: as §1
Rattus norvegicus [14] = species: Rattus norvegicus; test: Cardioprotective activity against Langendorff perfused Sprague-Dawley rat heart assessed as increase in myocardial energy metabolism; format: functional, organism-based; method in brief: as §4
Rattus norvegicus [15] = species: Rattus norvegicus; test: Cardioprotective activity against Langendorff perfused Sprague-Dawley rat heart assessed as increase in relaxing coronary artery at 50 uM; format: functional, organism-based; method in brief: as §2
Rattus norvegicus [16] = species: Rattus norvegicus; test: Cardioprotective activity against Langendorff perfused Sprague-Dawley rat heart assessed as increase in coronary flow at 2 to 50 uM; format: functional, organism-based; method in brief: as §2
Rattus norvegicus [17] = species: Rattus norvegicus; test: Cardioprotective activity against Langendorff perfused Sprague-Dawley rat heart assessed as increase in ATP content in homogenates at 2 to 50 uM; format: functional; method in brief: as §4
Rattus norvegicus [18] = test: Cardioprotective activity against ischemia-reperfusion injury in iv dosed Sprague-Dawley rat assessed as decrease in myocardial infarct size; format: functional, organism-based; conditions: Myocardium; method in brief: as §3

Measured: Activity

CC(C)c1ccc(C(=O)N=C(N)N)cc1S(C)(=O)=O
active: Rattus norvegicus [1] | Rattus norvegicus [2] | Rattus norvegicus [3] | Rattus norvegicus [4] | Rattus norvegicus [5] | Rattus norvegicus [6] | Rattus norvegicus [7]

COc1ccc(CN2CCN(Cc3ccc(C(=O)N=C(N)N)cc3[N+](=O)[O-])CC2)c(OC)c1OC
active: Rattus norvegicus [8] | Rattus norvegicus [1] | Rattus norvegicus [9] Dose-dependent effect | Rattus norvegicus [2] | Rattus norvegicus [3] | Rattus norvegicus [10] | Rattus norvegicus [11] Dose-dependent effect | Rattus norvegicus [12] Dose-dependent effect | Rattus norvegicus [4] | Rattus norvegicus [13] Dose-dependent effect | Rattus norvegicus [5] | Rattus norvegicus [14] Dose-dependent effect | Rattus norvegicus [15] | Rattus norvegicus [7] | Rattus norvegicus [16] | Rattus norvegicus [17] | Rattus norvegicus [18] Dose-dependent effect
